Assay results gathered from unrelated publications.
Protocols differ between the studies behind these lines.
Cell line: PC-3
Observed: cell growth or viability

SMILES	test	setting	measurement	value
COc1cc2c(c(OC)c1OC)-c1ccc(OC)c(=O)cc1[C@@H](NC(C)=O)CC2	MTT	10 µM	inhibition	58.6%
COc1ccc(C(=O)/C=C/c2cccnc2)cc1S(N)(=O)=O	SRB	48 h	GI50	16.6 µM
COc1ccc(-c2ccc(-c3ccc(C(=N)N)nc3)s2)cc1Cl	–	–	GI50	1.78 µM
O=C(Nc1ccc(Cl)cn1)C1CCCN(C(=O)c2cc(C(F)(F)F)cc(C(F)(F)F)c2)C1 (stereo not drawn)	WST-1	100 µM	inhibition	0%
CC(C)c1ccc(/C=C2\SC(=S)N(CC(=O)Nc3ccccc3)C2=O)cc1	MTT	10 µM	inhibition	29%
COc1cc2ncnc(Nc3ccc(F)c(Cl)c3)c2cc1NC(=O)N/N=C/CN(C)C	MTT	72 h	IC50	2.78 µM
O=C(CN1C(=O)/C(=C/c2ccc[nH]2)SC1=S)Nc1ccccc1	MTT	10 µM	inhibition	22.7%
CN1CCN(CCCn2cccc2/C=N/NC(=O)Nc2cc3c(Nc4ccc(F)c(Cl)c4)ncnc3cc2O[C@H]2CCOC2)CC1	MTT	72 h	IC50	2.06 µM
O=C(Nc1cccc(Oc2ccccc2)c1)C1CCCN(C(=O)c2cccc(-c3ccco3)c2)C1 (stereo not drawn)	WST-1	100 µM	inhibition	0%
CCN(CC)CCCn1cccc1/C=N/NC(=O)Nc1cc2c(Nc3ccc(F)c(Cl)c3)ncnc2cc1OC	MTT	72 h	IC50	1.18 µM
CSc1cccc(NC(=O)C2CCCN(C(=O)c3cccc(-c4ccco4)c3)C2)c1 (stereo not drawn)	WST-1	100 µM	inhibition	0%
Cc1cc(C)cc(COc2cc3c(cc2OCc2cc(C)cc(C)c2)[C@H]2C[C@](O)(Cc4cn(CC5CC5)nn4)C[C@H](C)N2CC3)c1	MTT	–	IC50	0.302 µM
COc1ccc(-c2ccc(-c3ccc(C(=N)N)nc3)s2)cc1	–	–	GI50	1.68 µM
CC(C)(C)OC(=O)c1cccc(NC(=O)C2CCCN(C(=O)c3cc(C(F)(F)F)cc(C(F)(F)F)c3)C2)c1 (stereo not drawn)	WST-1	100 µM	inhibition	0%
CN1CCN(C/C=N/NC(=O)Nc2cc3c(Nc4ccc(F)c(Cl)c4)ncnc3cc2O[C@H]2CCOC2)CC1	MTT	72 h	IC50	1.83 µM
Cc1cc(C)cc(COc2cc3c(cc2OCc2cc(C)cc(C)c2)[C@H]2C[C@](O)(Cc4cn(Cc5ccc(C#N)cc5)nn4)C[C@H](C)N2CC3)c1	MTT	–	IC50	0.371 µM
O=C(N/N=C/CN1CCOCC1)Nc1cc2c(Nc3ccc(F)c(Cl)c3)ncnc2cc1O[C@H]1CCOC1	MTT	72 h	IC50	3.39 µM
COc1ccc(C(=O)/C=C/c2cccc(Cl)c2)cc1S(N)(=O)=O	SRB	48 h	GI50	2.2 µM
O=C(CN1C(=O)/C(=C/c2cccc(Cl)c2)SC1=S)Nc1ccccc1	MTT	10 µM	inhibition	21%
C#CC[C@]1(O)C[C@@H]2c3cc(OCc4cc(C)cc(C)c4)c(OCc4cc(C)cc(C)c4)cc3CCN2[C@@H](C)C1	MTT	–	IC50	0.523 µM
COc1ccc(C(=O)/C=C/c2ccc3ccccc3c2)cc1S(N)(=O)=O	SRB	10 µM	inhibition	112%

SMILES	test	setting	measurement	value
COc1cc2ncnc(Nc3ccc(F)c(Cl)c3)c2cc1NC(=O)N/N=C/c1cccn1CCCN1CCOCC1	MTT	72 h	IC50	0.05 µM
Cc1cc(C)cc(COc2cc3c(cc2OCc2cc(C)cc(C)c2)[C@H]2C[C@](O)(Cc4cn(CCc5ccc(N)cc5)nn4)C[C@H](C)N2CC3)c1	MTT	–	IC50	0.49 µM
O=C(CN1C(=O)/C(=C/c2ccco2)SC1=S)Nc1ccccc1	MTT	10 µM	inhibition	23.1%
O=C(Nc1cccc(N2CCCC2=O)c1)C1CCCN(C(=O)c2cc(C(F)(F)F)cc(C(F)(F)F)c2)C1 (stereo not drawn)	WST-1	100 µM	inhibition	0%
C/C=C/C(=O)Nc1ccc(CCn2cc(C[C@@]3(O)C[C@@H]4c5cc(OCc6cc(C)cc(C)c6)c(OCc6cc(C)cc(C)c6)cc5CCN4[C@@H](C)C3)nn2)cc1	MTT	–	IC50	0.273 µM
Cc1ncsc1-c1ccc(CNC(=O)[C@@H]2C[C@@H](O)CN2C(=O)[C@@H](NC(=O)CCCCCCCCCC(=O)N2CCN(CC[C@H](NC(=O)C3(N)CCN(c4ncnc5[nH]ccc45)CC3)c3ccc(Cl)cc3)CC2)C(C)(C)C)cc1	–	72 h	GI50	0.18 µM
O=C(c1ccccc1)c1cccc(NC(=O)C2CCCN(C(=O)c3cc(C(F)(F)F)cc(C(F)(F)F)c3)C2)c1 (stereo not drawn)	WST-1	100 µM	inhibition	0%
COc1cccc(NC(=O)CN2C(=O)/C(=C/C3CC3)SC2=S)c1	MTT	10 µM	inhibition	18.6%
COc1ccc(C(=O)/C=C/c2cc3c(cc2Br)OCO3)cc1S(N)(=O)=O	SRB	48 h	GI50	6.8 µM
C=CS(=O)(=O)Nc1ccc(CCn2cc(C[C@@]3(O)C[C@@H]4c5cc(OCc6cc(C)cc(C)c6)c(OCc6cc(C)cc(C)c6)cc5CCN4[C@@H](C)C3)nn2)cc1	MTT	–	IC50	1.73 µM
COc1ccc(C(=O)/C=C/c2ccc(Cl)c(Cl)c2)cc1S(N)(=O)=O	SRB	48 h	GI50	1.9 µM
COc1ccnc(COc2ccc(NC(=O)Nc3ccc(Cl)cc3)cc2)c1OC	MTT	72 h	IC50	> 100 µM
O=C(N/N=C/c1cccn1CCN1CCCC1)Nc1cc2c(Nc3ccc(F)c(Cl)c3)ncnc2cc1O[C@H]1CCOC1	MTT	72 h	IC50	1.9 µM
COc1ccnc(COc2ccc(NC(=O)Nc3cccc(C(F)(F)F)c3)cc2)c1OC	MTT	72 h	IC50	75 µM
O=C(CN1C(=O)/C(=C/c2cccs2)SC1=S)Nc1ccccc1	MTT	10 µM	inhibition	5.3%
Cc1c(OCC(F)(F)F)ccnc1COc1ccc(NC(=O)Nc2ccc(Cl)c(C(F)(F)F)c2)cc1	MTT	72 h	IC50	54.2 µM
COc1cc2ncnc(Nc3ccc(F)c(Cl)c3)c2cc1NC(=O)N/N=C/CN1CCCCC1	MTT	72 h	IC50	5.76 µM
COc1c(C)cnc(COc2ccc(NC(=O)Nc3cc(F)cc(F)c3)cc2)c1C	MTT	72 h	IC50	57.6 µM
COc1ccccc1/C=C/C(=O)c1ccc(OC)c(S(N)(=O)=O)c1	SRB	48 h	GI50	4.8 µM
O=C(CN1C(=O)/C(=C/c2ccc(Cl)cc2Cl)SC1=S)Nc1ccccc1	MTT	10 µM	inhibition	19.2%
Cc1c(OCC(F)(F)F)ccnc1COc1ccc(NC(=O)Nc2cccc(C(F)(F)F)c2)cc1	MTT	72 h	IC50	> 100 µM
